Reference: ChEMBL document CHEMBL4689842, “EUbOPEN Chemogenomics Library wave 1” (2021)

System: Fibroblast
Test: Multiplex assay against human fibroblast
Assay type: toxicity, cell-based
Summary of the method: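 Per cents of healthy-nucleus cells form the tubulin, mitochondrial-mass and membrane-permeability phenotype values. Live cells were stained at seeding with Hoechst33342, BioTracker Green Microtubule Cytoskeleton Dye, MitoTracker Red and Annexin V Alexa Fluor 680. After compound addition they were imaged on a CQ1 microscope at 37°C and 5% CO2, and CellPathfinder machine-learning gating split them into Hoechst high-intensity objects or normal cells, normal cells into healthy, pyknosed or fragmented nuclei, and pyknosed cells into mitotic or apoptotic.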

[1] = 12 h, 1 µM, compound concentration 1 uM, replicate 1
[2] = 12 h, 1 µM, compound concentration 1 uM, replicate 2
[3] = 12 h, 10 µM, compound concentration 10 uM, replicate 1
[4] = 12 h, 10 µM, compound concentration 10 uM, replicate 2
[5] = 24 h, 1 µM, compound concentration 1 uM, replicate 1
[6] = 24 h, 1 µM, compound concentration 1 uM, replicate 2
[7] = 24 h, 10 µM, compound concentration 10 uM, replicate 1
[8] = 24 h, 10 µM, compound concentration 10 uM, replicate 2
[9] = 48 h, 1 µM, compound concentration 1 uM, replicate 1
[10] = 48 h, 1 µM, compound concentration 1 uM, replicate 2
[11] = 48 h, 10 µM, compound concentration 10 uM, replicate 1
[12] = 48 h, 10 µM, compound concentration 10 uM, replicate 2

## S=C(NCCCc1c[nH]cn1)NCCCN(Cc1ccc(Cl)c(Cl)c1)c1ccc(Br)cn1
[1]
  Population Apoptotic (%): 52%
  Population Fragmented Nuclei (%): 28%
  Population Healthy Nuclei (%): 42%
  Population Hoechst High Intensity Objects (%): 13%
  Population Membrane Permeable-Phenotype (%): 28%
  Population Mitochondria Different-Phenotype (%): 11%
  Population Mitotic Cells (%): 47%
  Population Normal (%): 86%
  Population Pyknosed Nuclei (%): 28%
  Population Tubulin-Different-Phenotype (%): 55%
  Total Cell Count: 140
[2]
  Population Apoptotic (%): 0%
  Population Fragmented Nuclei (%): 17%
  Population Healthy Nuclei (%): 82%
  Population Hoechst High Intensity Objects (%): 15%
  Population Membrane Permeable-Phenotype (%): 8%
  Population Mitochondria Different-Phenotype (%): 8%
  Population Mitotic Cells (%): 0%
  Population Normal (%): 84%
  Population Pyknosed Nuclei (%): 0%
  Population Tubulin-Different-Phenotype (%): 4%
  Total Cell Count: 79
[3]
  Population Apoptotic (%): 46%
  Population Fragmented Nuclei (%): 18%
  Population Healthy Nuclei (%): 8%
  Population Hoechst High Intensity Objects (%): 20%
  Population Membrane Permeable-Phenotype (%): 66%
  Population Mitochondria Different-Phenotype (%): 11%
  Population Mitotic Cells (%): 53%
  Population Normal (%): 79%
  Population Pyknosed Nuclei (%): 72%
  Population Tubulin-Different-Phenotype (%): 88%
  Total Cell Count: 133
[4]
  Population Apoptotic (%): 93%
  Population Fragmented Nuclei (%): 25%
  Population Healthy Nuclei (%): 2%
  Population Hoechst High Intensity Objects (%): 11%
  Population Membrane Permeable-Phenotype (%): 100%
  Population Mitochondria Different-Phenotype (%): 100%
  Population Mitotic Cells (%): 6%
  Population Normal (%): 88%
  Population Tubulin-Different-Phenotype (%): 100%
  Total Cell Count: 33
[5]
  Population Apoptotic (%): 66%
  Population Fragmented Nuclei (%): 32%
  Population Healthy Nuclei (%): 48%
  Population Hoechst High Intensity Objects (%): 17%
  Population Membrane Permeable-Phenotype (%): 19%
  Population Mitochondria Different-Phenotype (%): 11%
  Population Mitotic Cells (%): 33%
  Population Normal (%): 82%
  Population Pyknosed Nuclei (%): 18%
  Population Tubulin-Different-Phenotype (%): 64%
  Total Cell Count: 154
[6]
  Population Apoptotic (%): 0%
  Population Fragmented Nuclei (%): 19%
  Population Healthy Nuclei (%): 80%
  Population Hoechst High Intensity Objects (%): 8%
  Population Membrane Permeable-Phenotype (%): 16%
  Population Mitochondria Different-Phenotype (%): 8%
  Population Mitotic Cells (%): 0%
  Population Normal (%): 91%
  Population Pyknosed Nuclei (%): 0%
  Population Tubulin-Different-Phenotype (%): 20%
  Total Cell Count: 79
[7]
  Population Apoptotic (%): 53%
  Population Fragmented Nuclei (%): 24%
  Population Healthy Nuclei (%): 15%
  Population Hoechst High Intensity Objects (%): 21%
  Population Membrane Permeable-Phenotype (%): 56%
  Population Mitochondria Different-Phenotype (%): 18%
  Population Mitotic Cells (%): 46%
  Population Normal (%): 78%
  Population Pyknosed Nuclei (%): 60%
  Population Tubulin-Different-Phenotype (%): 93%
  Total Cell Count: 133
[8]
  Population Apoptotic (%): 100%
  Population Fragmented Nuclei (%): 12%
  Population Healthy Nuclei (%): 24%
  Population Hoechst High Intensity Objects (%): 25%
  Population Membrane Permeable-Phenotype (%): 94%
  Population Mitochondria Different-Phenotype (%): 88%
  Population Mitotic Cells (%): 0%
  Population Normal (%): 74%
  Population Pyknosed Nuclei (%): 62%
  Population Tubulin-Different-Phenotype (%): 88%
  Total Cell Count: 34
[9]
  Population Apoptotic (%): 57%
  Population Fragmented Nuclei (%): 50%
  Population Healthy Nuclei (%): 39%
  Population Hoechst High Intensity Objects (%): 20%
  Population Membrane Permeable-Phenotype (%): 24%
  Population Mitochondria Different-Phenotype (%): 1%
  Population Mitotic Cells (%): 42%
  Population Normal (%): 79%
  Population Pyknosed Nuclei (%): 9%
  Population Tubulin-Different-Phenotype (%): 36%
  Total Cell Count: 184
[10]
  Population Apoptotic (%): 50%
  Population Fragmented Nuclei (%): 40%
  Population Healthy Nuclei (%): 58%
  Population Hoechst High Intensity Objects (%): 21%
  Population Membrane Permeable-Phenotype (%): 23%
  Population Mitochondria Different-Phenotype (%): 0%
  Population Mitotic Cells (%): 50%
  Population Normal (%): 78%
  Population Pyknosed Nuclei (%): 1%
  Population Tubulin-Different-Phenotype (%): 63%
  Total Cell Count: 220
[11]
  Population Apoptotic (%): 58%
  Population Fragmented Nuclei (%): 34%
  Population Healthy Nuclei (%): 25%
  Population Hoechst High Intensity Objects (%): 34%
  Population Membrane Permeable-Phenotype (%): 39%
  Population Mitochondria Different-Phenotype (%): 26%
  Population Mitotic Cells (%): 41%
  Population Normal (%): 65%
  Population Pyknosed Nuclei (%): 40%
  Population Tubulin-Different-Phenotype (%): 91%
  Total Cell Count: 137
[12]
  Population Apoptotic (%): 80%
  Population Fragmented Nuclei (%): 37%
  Population Healthy Nuclei (%): 16%
  Population Hoechst High Intensity Objects (%): 33%
  Population Membrane Permeable-Phenotype (%): 77%
  Population Mitochondria Different-Phenotype (%): 0%
  Population Mitotic Cells (%): 20%
  Population Normal (%): 66%
  Population Pyknosed Nuclei (%): 46%
  Population Tubulin-Different-Phenotype (%): 100%
  Total Cell Count: 81

## Cl.Oc1ccc2c3c1O[C@H]1c4[nH]c5c(c4C[C@@]4(O)[C@@H](C2)N(CC2CC2)CC[C@]314)C[C@@]1(O)[C@H]2Cc3ccc(O)c4c3[C@@]1(CCN2CC1CC1)[C@H]5O4
[1]
  Population Apoptotic (%): 71%
  Population Fragmented Nuclei (%): 27%
  Population Healthy Nuclei (%): 40%
  Population Hoechst High Intensity Objects (%): 15%
  Population Membrane Permeable-Phenotype (%): 20%
  Population Mitochondria Different-Phenotype (%): 11%
  Population Mitotic Cells (%): 28%
  Population Normal (%): 84%
  Population Pyknosed Nuclei (%): 32%
  Population Tubulin-Different-Phenotype (%): 31%
  Total Cell Count: 103
[2]
  Population Apoptotic (%): 42%
  Population Fragmented Nuclei (%): 3%
  Population Healthy Nuclei (%): 86%
  Population Hoechst High Intensity Objects (%): 9%
  Population Membrane Permeable-Phenotype (%): 10%
  Population Mitochondria Different-Phenotype (%): 19%
  Population Mitotic Cells (%): 57%
  Population Normal (%): 90%
  Population Pyknosed Nuclei (%): 10%
  Population Tubulin-Different-Phenotype (%): 17%
  Total Cell Count: 97
[3]
  Population Apoptotic (%): 69%
  Population Fragmented Nuclei (%): 23%
  Population Healthy Nuclei (%): 47%
  Population Hoechst High Intensity Objects (%): 8%
  Population Membrane Permeable-Phenotype (%): 25%
  Population Mitochondria Different-Phenotype (%): 5%
  Population Mitotic Cells (%): 30%
  Population Normal (%): 91%
  Population Pyknosed Nuclei (%): 28%
  Population Tubulin-Different-Phenotype (%): 41%
  Total Cell Count: 173
[4]
  Population Apoptotic (%): 93%
  Population Fragmented Nuclei (%): 12%
  Population Healthy Nuclei (%): 48%
  Population Hoechst High Intensity Objects (%): 7%
  Population Membrane Permeable-Phenotype (%): 52%
  Population Mitochondria Different-Phenotype (%): 26%
  Population Mitotic Cells (%): 6%
  Population Normal (%): 92%
  Population Pyknosed Nuclei (%): 38%
  Population Tubulin-Different-Phenotype (%): 89%
  Total Cell Count: 73
[5]
  Population Apoptotic (%): 66%
  Population Fragmented Nuclei (%): 19%
  Population Healthy Nuclei (%): 51%
  Population Hoechst High Intensity Objects (%): 14%
  Population Membrane Permeable-Phenotype (%): 27%
  Population Mitochondria Different-Phenotype (%): 2%
  Population Mitotic Cells (%): 33%
  Population Normal (%): 85%
  Population Pyknosed Nuclei (%): 29%
  Population Tubulin-Different-Phenotype (%): 43%
  Total Cell Count: 84
[6]
  Population Apoptotic (%): 25%
  Population Fragmented Nuclei (%): 3%
  Population Healthy Nuclei (%): 91%
  Population Hoechst High Intensity Objects (%): 4%
  Population Membrane Permeable-Phenotype (%): 10%
  Population Mitochondria Different-Phenotype (%): 13%
  Population Mitotic Cells (%): 75%
  Population Normal (%): 95%
  Population Pyknosed Nuclei (%): 4%
  Population Tubulin-Different-Phenotype (%): 18%
  Total Cell Count: 94
[7]
  Population Apoptotic (%): 65%
  Population Fragmented Nuclei (%): 18%
  Population Healthy Nuclei (%): 62%
  Population Hoechst High Intensity Objects (%): 15%
  Population Membrane Permeable-Phenotype (%): 25%
  Population Mitochondria Different-Phenotype (%): 3%
  Population Mitotic Cells (%): 34%
  Population Normal (%): 84%
  Population Pyknosed Nuclei (%): 19%
  Population Tubulin-Different-Phenotype (%): 27%
  Total Cell Count: 178
[8]
  Population Apoptotic (%): 76%
  Population Fragmented Nuclei (%): 13%
  Population Healthy Nuclei (%): 58%
  Population Hoechst High Intensity Objects (%): 13%
  Population Membrane Permeable-Phenotype (%): 48%
  Population Mitochondria Different-Phenotype (%): 33%
  Population Mitotic Cells (%): 23%
  Population Normal (%): 86%
  Population Pyknosed Nuclei (%): 28%
  Population Tubulin-Different-Phenotype (%): 77%
  Total Cell Count: 91
[9]
  Population Apoptotic (%): 60%
  Population Fragmented Nuclei (%): 26%
  Population Healthy Nuclei (%): 52%
  Population Hoechst High Intensity Objects (%): 16%
  Population Membrane Permeable-Phenotype (%): 32%
  Population Mitochondria Different-Phenotype (%): 5%
  Population Mitotic Cells (%): 40%
  Population Normal (%): 83%
  Population Pyknosed Nuclei (%): 21%
  Population Tubulin-Different-Phenotype (%): 43%
  Total Cell Count: 85
[10]
  Population Apoptotic (%): 75%
  Population Fragmented Nuclei (%): 16%
  Population Healthy Nuclei (%): 78%
  Population Hoechst High Intensity Objects (%): 7%
  Population Membrane Permeable-Phenotype (%): 18%
  Population Mitochondria Different-Phenotype (%): 0%
  Population Mitotic Cells (%): 25%
  Population Normal (%): 92%
  Population Pyknosed Nuclei (%): 4%
  Population Tubulin-Different-Phenotype (%): 26%
  Total Cell Count: 103
[11]
  Population Apoptotic (%): 61%
  Population Fragmented Nuclei (%): 31%
  Population Healthy Nuclei (%): 55%
  Population Hoechst High Intensity Objects (%): 18%
  Population Membrane Permeable-Phenotype (%): 30%
  Population Mitochondria Different-Phenotype (%): 6%
  Population Mitotic Cells (%): 38%
  Population Normal (%): 81%
  Population Pyknosed Nuclei (%): 12%
  Population Tubulin-Different-Phenotype (%): 34%
  Total Cell Count: 172
[12]
  Population Apoptotic (%): 66%
  Population Fragmented Nuclei (%): 29%
  Population Healthy Nuclei (%): 66%
  Population Hoechst High Intensity Objects (%): 10%
  Population Membrane Permeable-Phenotype (%): 14%
  Population Mitochondria Different-Phenotype (%): 1%
  Population Mitotic Cells (%): 33%
  Population Normal (%): 89%
  Population Pyknosed Nuclei (%): 3%
  Population Tubulin-Different-Phenotype (%): 41%
  Total Cell Count: 94
